eIF4E-4G inh: blocks eIF4E binding to eIF4G; P63073+Q04637; TR-FRET eIF4E-eIF4GI(517-606) binding, 2 h; inhibition, % at 21.7 µM; 0.37% of 220,000 active; AID 782;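 active means inhibition above about 30%, limit read from the data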;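 further: 0% = full FRET control wells and 100% = background wells lacking eIF4GI fragment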
Target sequence (P63073 whole entry, looked up, the tested form may be a part): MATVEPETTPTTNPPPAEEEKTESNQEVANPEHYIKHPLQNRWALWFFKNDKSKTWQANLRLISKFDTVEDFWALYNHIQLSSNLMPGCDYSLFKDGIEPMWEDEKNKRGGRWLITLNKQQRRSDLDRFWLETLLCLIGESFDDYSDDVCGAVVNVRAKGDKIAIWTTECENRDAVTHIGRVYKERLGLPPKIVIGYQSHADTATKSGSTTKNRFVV
Target sequence (Q04637 whole entry, looked up, the tested form may be a part): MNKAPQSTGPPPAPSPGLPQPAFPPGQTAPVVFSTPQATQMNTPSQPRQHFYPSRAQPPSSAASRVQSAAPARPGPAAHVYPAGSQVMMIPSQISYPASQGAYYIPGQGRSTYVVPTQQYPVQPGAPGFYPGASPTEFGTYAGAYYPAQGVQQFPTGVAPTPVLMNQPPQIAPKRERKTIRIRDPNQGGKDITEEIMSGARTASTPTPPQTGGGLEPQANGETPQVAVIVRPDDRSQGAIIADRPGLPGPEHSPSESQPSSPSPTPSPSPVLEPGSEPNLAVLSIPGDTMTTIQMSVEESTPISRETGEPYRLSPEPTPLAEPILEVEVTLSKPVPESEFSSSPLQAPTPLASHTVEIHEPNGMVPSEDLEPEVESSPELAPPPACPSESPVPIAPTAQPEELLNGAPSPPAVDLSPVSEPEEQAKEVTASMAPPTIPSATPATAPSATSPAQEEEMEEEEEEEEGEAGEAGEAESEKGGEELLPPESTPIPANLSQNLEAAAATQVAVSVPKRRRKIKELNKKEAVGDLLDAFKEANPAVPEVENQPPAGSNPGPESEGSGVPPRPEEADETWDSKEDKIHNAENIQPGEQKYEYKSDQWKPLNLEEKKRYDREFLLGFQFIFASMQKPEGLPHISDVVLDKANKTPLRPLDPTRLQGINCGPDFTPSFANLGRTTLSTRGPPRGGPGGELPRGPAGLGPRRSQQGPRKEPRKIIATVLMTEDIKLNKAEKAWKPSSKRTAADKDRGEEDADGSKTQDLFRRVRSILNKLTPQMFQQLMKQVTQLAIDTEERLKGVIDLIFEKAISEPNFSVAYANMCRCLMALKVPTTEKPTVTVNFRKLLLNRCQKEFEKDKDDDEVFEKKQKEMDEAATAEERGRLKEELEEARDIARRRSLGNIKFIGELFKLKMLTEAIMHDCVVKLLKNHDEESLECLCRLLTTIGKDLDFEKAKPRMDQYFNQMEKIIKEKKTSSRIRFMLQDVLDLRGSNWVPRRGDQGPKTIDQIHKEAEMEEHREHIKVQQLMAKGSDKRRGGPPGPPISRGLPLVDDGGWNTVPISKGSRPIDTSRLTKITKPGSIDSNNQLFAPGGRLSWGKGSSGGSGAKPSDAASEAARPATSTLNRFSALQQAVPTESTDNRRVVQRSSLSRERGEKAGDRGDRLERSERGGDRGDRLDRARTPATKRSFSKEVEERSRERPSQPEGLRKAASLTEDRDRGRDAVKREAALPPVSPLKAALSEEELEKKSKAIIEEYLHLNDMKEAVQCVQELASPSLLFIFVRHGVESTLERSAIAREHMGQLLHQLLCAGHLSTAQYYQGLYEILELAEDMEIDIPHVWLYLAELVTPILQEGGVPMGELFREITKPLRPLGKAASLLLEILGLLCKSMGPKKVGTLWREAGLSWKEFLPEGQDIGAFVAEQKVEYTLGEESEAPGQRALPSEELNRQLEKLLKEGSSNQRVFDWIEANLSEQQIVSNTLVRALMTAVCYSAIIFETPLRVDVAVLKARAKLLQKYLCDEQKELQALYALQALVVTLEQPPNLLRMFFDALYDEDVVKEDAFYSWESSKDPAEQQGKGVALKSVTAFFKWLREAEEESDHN
Runt-SMMHC FRET: Runt domain-CBFb-SMMHC interaction inhibition. Q01196+Q13951. Cerulean-Runt/Venus-CBFb-SMMHC FRET ratio 530/480, 1 h. inhibition, % at 20 µM. 0.74% of 220,000 active;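 active means mean inhibition across duplicate retests at 20 µM reaching about 50%, limit read from the data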;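 further: 0% = DMSO wells and 100% = wells with excess untagged CBFb-SMMHC; inhibitors lower the FRET ratio by blocking Runt binding to CBFb-SMMHC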
PERK inhibitor: blocks human PERK kinase | Q9NZJ5 | CHO PERK-DD fusion, SEAP luminescence translation reporter | inhibition, % at 5.6 µM | 0.17% of 220,000 active | AID 1416;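 active means inhibition above the mean inhibition of all tested compounds plus 3 SD, set separately per screening campaign, cut at about 2.9% in these data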;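 further: PERK kinase domain activated by AP20187 dimerizer at 100 nM; 0% = DMSO with dimerizer and 100% = rapamycin at 8.4 µM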
Runt-CBFb FRET: blocks binding of human RUNX1 Runt domain to CBFb; Q01196+Q13951; Cerulean-Runt/Venus-CBFb FRET ratio 530/480, 1 h; inhibition, % at 20 µM; 0.46% of 220,000 active; AID 1496;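 active means inhibition over about 50% at 20 µM in the single-dose screen, limit read from the data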;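 further: 0% = DMSO wells and 100% = excess unlabeled CBFb competitor control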
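Buffer or medium: Tris pH 7.5 buffer with BSA. Assay system: Cerulean-labeled Runt domain protein. Amount: each fluorescent fusion protein 100 nM. Read-out basis: loss of energy transfer signal. Incubation: 1 h compound exposure, room temperature. Probe or stimulus: Venus-CBFb binding partner, 100 nM. Detection: FRET, excitation 422 nm, emission at 530 and 480 nm.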
Hck Nef HTS: blocks Nef-activated human Hck kinase; 0.68% of 220,000 active; inhibition, % at 20 µM; P08631; Recombinant Hck-YEEI plus Nef, Z-Lyte FRET kinase assay;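 active means Hck-Nef kinase inhibition above about 50%, limit read from the data; inactive means inhibition below that limit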;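 further: 0% = DMSO with Hck plus Nef and 100% = Hck alone without Nef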
RanGTP-Imp inh: inhibitors of RanGTP-importin-beta interaction, primary screen, biochemical, FRET, CFP-Ran, YFP-importin-beta, homogeneous. cell-free CFP-Ran/YFP-importin-beta FRET ratio. inhibition, % (test concentration not listed). 1.1% of 300,000 active;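 active means more than half of the replicate wells show a fall in the fluorescence ratio signal beyond about 16%, limit read from the data, passing the limit was not always enough; inconclusive means exactly half of the replicate wells pass the set limit; inactive means fewer than half of replicates pass the limit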;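 further: 0% = DMSO wells and 100% = Ran loaded with GDP instead of GTP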
Runt-CBFb TRFRET: Runt-CBFb binding inhibition. shares compounds with Runt-CBFb FRET. 20% of 480 active. TR-FRET RUNX1 Runt domain-CBFb binding. inhibition, % at 20 µM; in the data active means inhibition above about 40%
YIC FRET counter: counter-screen for RanGTP-importin-beta inhibitors: YIC FRET probe; shares compounds with RanGTP-Imp inh; Purified YIC probe, intramolecular FRET ratio YFP/CFP; IC50, µM; 40% of 1,000 active; AID 435026;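 active means fitted half-maximal inhibitory concentration no more than tenfold above the top dose tested; inconclusive means flat fit with 30 to 70% activity, or poor fit; inactive means half-maximal concentration beyond tenfold above the top dose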
The depositor's hits bear a star. In the library only some 2.2% were active in any assay of this set; here they are far more common.

`Cc1cc(/C=C2\C(=O)NC(=O)N(Cc3ccco3)C2=O)c(C)n1-c1ccc(O)cc1` gave eIF4E-4G inh 8.2, Runt-SMMHC FRET 2.6, PERK inhibitor -0.2, Runt-CBFb FRET 32.8, Hck Nef HTS 23.9 and RanGTP-Imp inh -2.4.
`O=C1NC(=O)C(CCc2ccncc2)(CCc2ccncc2)C(=O)N1Cc1ccc(F)cc1` gave eIF4E-4G inh -4.0, Runt-SMMHC FRET 2.1, PERK inhibitor 0.8, Runt-CBFb FRET -1.6, Hck Nef HTS 20.8 and RanGTP-Imp inh inconclusive.
For CSc1ccccc1C(=O)C1CCCN(Cc2ccncc2)C1 (configuration not stated) the results were eIF4E-4G inh 0.1, Runt-SMMHC FRET -5.0, PERK inhibitor 1.5, Runt-CBFb FRET 2.4, Hck Nef HTS 6.5 and RanGTP-Imp inh 0.7.
Screening CCOC(=O)c1c(N)n(CCCOC(=O)c2ccco2)c2nc3ccccc3nc12 returned Runt-SMMHC FRET 116.0*, PERK inhibitor -0.8, Runt-CBFb FRET 72.4*, Hck Nef HTS 30.0, RanGTP-Imp inh 23.5*, Runt-CBFb TRFRET 23.2 and YIC FRET counter 23.8*.
`Nc1ccc(C2(c3ccc(N)cc3)CN3CCC2CC3)cc1` gave eIF4E-4G inh 0.5, Runt-SMMHC FRET -1.7, PERK inhibitor -1.0, Runt-CBFb FRET 0.5, Hck Nef HTS 1.0, RanGTP-Imp inh 48.6* and YIC FRET counter >50.
Screening Cc1ccc(C2(O)CN3CCC2CC3)cc1 (configuration not stated) returned RanGTP-Imp inh 1.3.
`NC(N)=N/N=C/c1ccc(N(c2ccccc2)c2ccccc2)cc1` gave RanGTP-Imp inh 23.1* and YIC FRET counter >50.
Screening Cc1cc(/C=C2\C(=O)NC(=O)N(c3ccc(F)cc3)C2=O)c(C)n1-c1ccc(C(=O)O)cc1 returned eIF4E-4G inh 1.6, Runt-SMMHC FRET -9.1, PERK inhibitor 2.5, Runt-CBFb FRET 8.7, Hck Nef HTS 18.6, RanGTP-Imp inh 17.7* and YIC FRET counter >50.
O=c1[nH]c(O)c(/C=C2/C=CC(c3cc(Cl)ccc3Cl)=N2)c(=O)[nH]1 was read as eIF4E-4G inh -12.6, Runt-SMMHC FRET 80.2*, PERK inhibitor 0.9, Runt-CBFb FRET 115.2*, Hck Nef HTS 29.1, RanGTP-Imp inh 37.9* and YIC FRET counter 4.04*.
Screening O=c1c2ccccc2[nH]c(=S)n1-c1ccc2c(c1)OCCO2 returned eIF4E-4G inh 2.1, Runt-SMMHC FRET 6.8, PERK inhibitor 0.3, Runt-CBFb FRET -2.4, Hck Nef HTS 13.6 and RanGTP-Imp inh 0.9.
C/C(=N\NC(=O)c1ccccc1O)c1c(O)n(C2CCCCC2)c(=O)[nH]c1=O was read as RanGTP-Imp inh 3.5.
Cn1c(O)c(/C=N/N2CCCCC2)c(=O)[nH]c1=O was read as eIF4E-4G inh 1.4, Runt-SMMHC FRET 3.8, PERK inhibitor 0.8, Runt-CBFb FRET -0.6, Hck Nef HTS 0.4 and RanGTP-Imp inh 5.2.
`CN1C(=O)C(=Cc2cn(CC#N)c3ccccc23)C(=O)N(C)C1=O` gave RanGTP-Imp inh -1.4.
For O=C(NCCO)c1nsnc1NCCCl the results were eIF4E-4G inh 5.0, Runt-SMMHC FRET -6.6, PERK inhibitor -0.8, Runt-CBFb FRET 55.8*, Hck Nef HTS 10.0, RanGTP-Imp inh -1.3 and Runt-CBFb TRFRET 25.3.
`CCCNC(=O)c1c(N)n(Cc2ccco2)c2nc3ccccc3nc12` gave eIF4E-4G inh -2.4, Runt-SMMHC FRET 58.7*, PERK inhibitor -0.4, Runt-CBFb FRET 52.4*, Hck Nef HTS 29.0, RanGTP-Imp inh 93.0* and Runt-CBFb TRFRET 22.7.
Cc1ccc(-n2c(O)c(/C=N/N3CCCCCC3)c(=O)[nH]c2=O)cc1C was read as eIF4E-4G inh 1.5, Runt-SMMHC FRET 1.7, PERK inhibitor -1.4, Runt-CBFb FRET 2.2, Hck Nef HTS -7.3, RanGTP-Imp inh 22.1* and YIC FRET counter >50.
`Cc1c(OC(=O)N(C)C)ccc2c1O/C(=C\c1ccco1)C2=O` gave RanGTP-Imp inh 29.9* and YIC FRET counter 11.7*.
Screening COc1ccc2nc3oc(C(=O)N4CCC5(CC4)OCCO5)cc3cc2c1 returned eIF4E-4G inh 1.2, Runt-SMMHC FRET -2.3, PERK inhibitor -0.2, Runt-CBFb FRET 0.3, Hck Nef HTS 5.5 and RanGTP-Imp inh -0.5.
O=c1[nH]c(=O)n(-c2cccc3ccccc23)c(O)c1/C=N/N1CCCCC1 was read as eIF4E-4G inh -5.1, Runt-SMMHC FRET 4.9, PERK inhibitor -0.8, Runt-CBFb FRET -0.6, Hck Nef HTS 23.9 and RanGTP-Imp inh 3.7.
O=c1[nH]c(=O)n(-c2cccc3ccccc23)c(O)c1/C=N/N1CCCCCC1 was read as eIF4E-4G inh -4.2, Runt-SMMHC FRET 0.5, PERK inhibitor -2.3, Runt-CBFb FRET 0.0, Hck Nef HTS 14.1, RanGTP-Imp inh 21.9* and YIC FRET counter >50.
C=C(C=O)C[C@@H]1C[C@H](O)C2OC3C[C@]4(C)OC5/C=C\CC6OC7C(CC=CCC6OC5CCCC4OC3CC2O1)OC1CC2OC3CC(=O)OC3C[C@@H](C)C[C@@]2(C)OC1C[C@@H]7C (some centres not stated) was read as eIF4E-4G inh -3.0, Runt-SMMHC FRET -8.9, Runt-CBFb FRET -6.0, Hck Nef HTS 25.2 and RanGTP-Imp inh -1.7.
`CCc1ccc(N2C(=O)NC(=O)/C(=C\c3cc(C)n(-c4cc(C(=O)O)cc(C(=O)O)c4)c3C)C2=O)cc1` gave RanGTP-Imp inh 19.2* and YIC FRET counter >50.
For O=c1[nH]c(=O)n(-c2cccc(Cl)c2)c(O)c1C=NCCN1CCCCC1 the results were eIF4E-4G inh 8.9, Runt-SMMHC FRET -5.3, PERK inhibitor 1.0, Hck Nef HTS 1.7 and RanGTP-Imp inh 4.0.
`[O-]c1ccccc1-[n+]1c(-c2ccccc2)cc(-c2ccccc2)cc1-c1ccccc1` gave RanGTP-Imp inh -1.6.
For Cc1sc2nc(COC(=O)Cc3ccccc3)[nH]c(=O)c2c1C the results were eIF4E-4G inh -1.8, Runt-SMMHC FRET -2.0, PERK inhibitor 0.2, Runt-CBFb FRET -3.1, Hck Nef HTS 1.4, RanGTP-Imp inh 20.1* and YIC FRET counter >50.
